A selection: hits, their analogues and other compounds. The true share with any hit is near 1.1%.
procasp7 counter – procaspase-7 activators, primary screen, counter-screen for procaspase-3 activator project, biochemical, absorbance, HTS, human; recombinant procaspase-7, Ac-DEVD-pNA absorbance 405 nm; D23A/D198A/D206A triple mutant, cannot self-cleave; scale: DMSO 0, 5 µM enzyme 100; activation, % at 8.5 µM; AID 463210, 2010; 330,000 compounds, 0.093% hits; Caspase-7 (Homo sapiens), P55210;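 active = percent activation above the screen-wide mean plus 3 SD, cut at about 25% in these data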
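System: Procaspase-7 triple mutant (PC-7 D3A); measure: % activation from two-timepoint absorbance difference, scaled to controls; times: 1 h compound preincubation, 2 h substrate cleavage, 25 °C; also added: Ac-DEVD-pNA substrate, 400 µM as added; measured by: Epi-absorbance of released pNA at 405 nm, two timepoints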
procasp3 activ – activators of human procaspase-3 D3A mutant, primary screen, biochemical, absorbance, PC-3 D3A mutant, single concentration; recombinant procaspase-3 D3A, Ac-DEVD-pNA absorbance 405 nm; Caspase-3 (Homo sapiens), P42574; activation, % at 8.5 µM; 330,000 compounds, 0.11% hits;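 active = activation above the mean of all tested compounds plus 3 SD, cut at about 21% in these data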
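Evaluation: percent activation relative to control range; Material: Procaspase-3 D3A mutant, all three cleavage aspartates alanine; Compound: single dose, 8.5 µM nominal compound, 0.8% DMSO; Replication: one well per compound; Signal: absorbance at 405 nm, 0 and 120 min; Schedule: 1 h preincubation plus 2 h reaction at 25 °C.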
LYPLA1 counter – LYPLA1 inhibitors, primary screen, counter-screen for PME1 inhibitor project, biochemical, fluorescence polarization, FP-Rh probe ABPP | AID 2174, 2009 | recombinant LYPLA1 | 320,000 compounds, 0.16% hits | Acyl-protein thioesterase 1 (Homo sapiens), O75608 | inhibition, % at 5.9 µM;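 active = inhibition above the mean of all tested compounds plus 3 SD, set per campaign, cut at about 14% in these data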;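 also: inhibitors block serine hydrolase probe labeling of LYPLA1 so polarization falls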
LYPLA2 inh – LYPLA2 inhibitors, primary screen, counter-screen for PME1 inhibitor project, biochemical, fluorescence polarization, FP-Rh probe ABPP. Acyl-protein thioesterase 2 (Homo sapiens), O95372. inhibition, % at 5.9 µM. AID 2177, 2009. 320,000 compounds, 0.38% hits. recombinant LYPLA2;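 active = inhibition above the screen-wide mean plus 3 SD, limit set per campaign, cut at about 26% in these data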
PREPL inh – PREPL enzyme inhibitors, primary screen, biochemical, fluorescence polarization | Prolyl endopeptidase-like (Homo sapiens), Q4J6C6 | recombinant PREPL, fluorescence polarization activity-based probe | inhibition, % at 5.96 µM | 320,000 compounds, 0.68% hits | AID 2751, 2010; in the data active = inhibition above about 43%
Target sequence (Q4J6C6 whole entry, looked up): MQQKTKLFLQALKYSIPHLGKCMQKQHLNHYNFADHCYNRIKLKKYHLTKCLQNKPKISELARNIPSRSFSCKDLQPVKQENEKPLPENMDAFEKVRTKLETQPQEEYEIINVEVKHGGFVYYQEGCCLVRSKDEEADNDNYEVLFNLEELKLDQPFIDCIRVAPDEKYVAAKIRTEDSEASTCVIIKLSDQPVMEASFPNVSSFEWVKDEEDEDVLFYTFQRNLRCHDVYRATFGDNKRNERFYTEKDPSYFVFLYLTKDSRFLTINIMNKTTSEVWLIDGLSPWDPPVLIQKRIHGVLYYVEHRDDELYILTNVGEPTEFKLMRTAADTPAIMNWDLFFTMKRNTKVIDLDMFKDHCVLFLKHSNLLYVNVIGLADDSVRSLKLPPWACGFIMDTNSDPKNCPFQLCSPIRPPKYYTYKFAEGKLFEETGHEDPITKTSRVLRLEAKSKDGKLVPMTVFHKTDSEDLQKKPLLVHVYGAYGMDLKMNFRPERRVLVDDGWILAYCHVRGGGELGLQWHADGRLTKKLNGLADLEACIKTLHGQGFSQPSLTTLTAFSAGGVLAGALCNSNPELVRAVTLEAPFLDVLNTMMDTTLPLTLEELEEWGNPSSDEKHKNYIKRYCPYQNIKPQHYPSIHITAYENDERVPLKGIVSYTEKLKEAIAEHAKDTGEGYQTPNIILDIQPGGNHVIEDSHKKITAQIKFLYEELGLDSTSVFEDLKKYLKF
LYPLA1 conf – LYPLA1 inhibitors, retest, confirmation, counter-screen for PME1 inhibitor project, biochemical, fluorescence polarization, FP-Rh probe ABPP; shares compounds with LYPLA1 counter; recombinant LYPLA1; inhibition, % at 5.9 µM; 480 compounds, 69% hits;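 active = mean inhibition across replicates above the hit cutoff set in the primary screen, cut at about 15% in these data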;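 also: loss of FP-Rh probe labeling of LYPLA1 seen as lower polarization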
Of the large screens only hits and unclear results are named; the others gave an inactive call (follow-up assays come after a bar, where shown).

CC(NC(=O)C(=O)N1CCCCC1)C(c1cccs1)N1CCN(c2ccccc2)CC1 (stereo not drawn)	none
Cc1ccsc1C1Nc2ccc3ncccc3c2C2=C1C(=O)CCC2 (stereo not drawn)	LYPLA1 counter 28 | LYPLA1 conf 31
O=C(NC1CCCC1)C(c1ccccc1)N(C(=O)c1csnn1)c1ccccc1F (stereo not drawn)	none
CC(C)CCN1C(Nc2ccccc2)=NC[C@@H]1C	none
CCOC(=O)CCCSc1nnc(CCCCCN2C(=O)c3cccc4cccc(c34)C2=O)o1	LYPLA1 counter 45 | LYPLA1 conf 52
CCOC(=O)N1CCC(N2C(=O)c3ccccc3C2Nc2ccc(S(=O)(=O)N(CC)CC)cc2)CC1 (stereo not drawn)	none
CCC(=Nc1ccc(N)cc1)C1=C(O)C(C(=O)OC)C(C)(C)CC1=O (stereo not drawn)	LYPLA1 counter 21 | LYPLA1 conf inactive
O=C1CCC([N+](=O)[O-])C(c2ccc(C(F)(F)F)cc2)N1 (stereo not drawn)	none
CC(NC(=O)c1ccco1)C(=O)N1CCN(c2cccc(C(F)(F)F)c2)CC1 (stereo not drawn)	LYPLA1 counter 34 | LYPLA1 conf 45
CCc1ccc(N(CC(=O)NCc2ccco2)C(=O)CCC(=O)Nc2nccs2)cc1	none
Cc1cc(SCC(=O)Nc2cccc(S(=O)(=O)NC3=NCCCCC3)c2)nc2ccccc12	LYPLA1 counter 19 | LYPLA1 conf 29
COc1ccc(NC(=O)C2CCC(CNc3c(N4CCCCC4)c(=O)c3=O)CC2)cc1OC (stereo not drawn)	LYPLA1 counter 17 | LYPLA1 conf 21
CCN(CC)c1ccc(/C=C(\C#N)C(=O)c2ccc(Br)cc2)cc1	LYPLA1 counter 32 | LYPLA1 conf 77
COc1cc2c(cc1OC)CN(C(=O)c1cc(S(=O)(=O)N3CCOCC3)c(Cl)cc1Cl)CC2	none
CCOc1cc(CN2CCN(c3cccc(C(F)(F)F)c3)CC2)ccc1OC	none
Cc1c(N(C)S(=O)(=O)c2cc(C(=O)Nc3ccccn3)ccc2Cl)c(=O)n(-c2ccccc2)n1C	none
S=c1[nH]nc(-c2cc3c(s2)-c2ccccc2CC3)o1	LYPLA1 counter 17 | LYPLA1 conf 21
O=C(COC(=O)C1CC2C=CC1C2)Nc1cccc(S(=O)(=O)N2CCCCCC2)c1 (stereo not drawn)	LYPLA1 counter 37 | LYPLA1 conf 46
O=C(Cn1cnc2ccccc2c1=O)c1cccs1	none
O=C(CCCCCN1C(=O)c2cccc3cccc(c23)C1=O)N1CCOCC1	none
Cc1ccc(C2CC(=O)Oc3cc(O)ccc32)cc1 (stereo not drawn)	LYPLA1 counter 22 | LYPLA1 conf 18
O=C(COC(=O)CNC(=O)c1ccc(Cl)cc1Cl)NNC(=O)c1ccccc1F	none (no result: LYPLA1 counter, LYPLA2 inh)
CC(SCC(=O)Nc1ccccc1Br)c1nc2ccccc2c(=O)[nH]1 (stereo not drawn)	none (no result: LYPLA1 counter, LYPLA2 inh)
CCNC(=S)NNC(=O)Cn1c(=O)c2c(ncn2CCOC)n(Cc2ccccc2)c1=O	LYPLA1 counter 41 | LYPLA1 conf inactive
C=CCOc1ccc(Br)cc1CNC(C)(C)C	LYPLA1 counter 18 | LYPLA1 conf inactive
CC(=O)[C@@]1(O)[C@H](C)CC2C3CC=C4CC(OP(=O)(O)O)CC[C@]4(C)C3CC[C@@]21C (stereo partly drawn)	none
O=C(CN1CCN(C(=O)c2ccco2)CC1)Nc1cc(C(F)(F)F)ccc1Cl	LYPLA1 counter 91 | LYPLA1 conf 92
N#Cc1c(NC(=O)CN2CCN(C(=O)c3ccco3)CC2)sc2c1CCCCC2	LYPLA1 counter 51 | LYPLA1 conf 56
COc1cc(CNc2ccc(O)cc2)cc(Br)c1OCc1ccccc1F	LYPLA1 counter 18 | LYPLA1 conf inactive
NC(=O)c1ccc(Oc2cccc3cccnc23)c([N+](=O)[O-])c1	none
CCOC(=O)c1ccc(N2C(=O)c3n[nH]c(C)c3C2c2ccc(OC)c(OC)c2)cc1 (stereo not drawn)	LYPLA1 counter 29 | LYPLA1 conf 42
COc1ccc(-c2nc(CC(=O)Nc3cccc(S(=O)(=O)NC4=NCCC4)c3)cs2)cc1	LYPLA1 counter 16 | LYPLA1 conf inactive
Cc1nn(Cc2ccccc2)c(C)c1NC(=O)CSc1nc2c(c(C(F)(F)F)n1)CCc1ccccc1-2	none
O=C(COC(=O)C1CC2C=CC1C2)Nc1cccc(S(=O)(=O)N2CCCCC2)c1 (stereo not drawn)	LYPLA1 counter 16 | LYPLA1 conf 28
O=C1/C(=C/c2ccc(Cl)cc2)SC(=S)N1CCC(=O)N1CCCCC1CCO (stereo not drawn)	none
COCCn1cnc2c1c(=O)n(CC(=O)OCC#N)c(=O)n2Cc1ccccc1	none
NC(=O)CC(NC(=O)c1ccc(Br)cc1)c1ccc(NC2CCCCCCC2)c([N+](=O)[O-])c1 (stereo not drawn)	none
CC(=O)Nc1ccc(N2C(=O)c3cccc4c(O)ccc(c34)C2=O)cc1	LYPLA1 counter 17 | LYPLA1 conf 16
Cc1nn(-c2ccccc2)c(N2CCCC2)c1/C=N/Nc1ccc(S(N)(=O)=O)cc1[N+](=O)[O-]	LYPLA1 counter 20 | LYPLA1 conf 42
Cc1ccc(S(=O)(=O)N2[C@@H](c3ccc(Br)cc3)C(C(=O)O)=CC[C@H]2c2ccc3c(c2)OCO3)cc1	none (no result: LYPLA1 counter, LYPLA2 inh)
Cc1[nH][nH]c(=O)c1N=Nc1ccc(Br)c(Cl)c1	LYPLA1 counter 24 | LYPLA1 conf 18
CCOC(=O)c1nn(-c2ccccc2)c(-c2ccccc2)c1C(=O)c1ccccc1	LYPLA1 counter 18 | LYPLA1 conf inactive
Cc1cc(Nc2ccc(O)cc2)ccc1N	LYPLA1 counter 16 | LYPLA1 conf inactive
O=C(C1CCN(S(=O)(=O)c2cccc3nsnc23)CC1)N1CC=C(c2ccccc2)CC1	none
CC1=CC(C)(C)N2C(=O)C(=Nc3ccc(O)cc3)c3cccc1c32	LYPLA1 counter 17 | LYPLA1 conf inactive
COc1cc(CCC(=O)OCC(=O)N2CCc3ccccc32)cc(OC)c1OC	none
COc1ccccc1-c1csc(-n2ncc(C#N)c2N)n1	LYPLA1 counter 22 | LYPLA1 conf 40
C=CCSc1nnc(CCCCCN2C(=O)c3cccc4cccc(c34)C2=O)o1	LYPLA1 counter 27 | LYPLA1 conf 39
CNc1c(NS(=O)(=O)c2cc(NC(C)=O)ccc2C)c(=O)oc2ccccc12	none
Cc1nc(N2CCN(C(=O)c3ccco3)CC2)[nH]c(=O)c1C	none

Compound activity deposited in PubChem by The Scripps Research Institute Molecular Screening Center.
